A selection: hits, their analogues and other compounds. The true share with any hit is near 4.2%.
XBP1 UPR activ: activators of adaptive XBP1 UPR arm, primary screen, cell-based, CHO-XBP1 luciferase reporter, luminescence, uHTS. AID 463104, 2010. hit rate 0.33% among 330,000. IRE1-XBP1 UPR activation; percent of tunicamycin response, DMSO as zero. activation, % at 20 µM;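 active means versus positive control, 20 µM dose yields 30% or more activation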;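 further: 100% = tunicamycin at 10 µg/mL and 0% = DMSO only wells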
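assay system = CHO-XBP1 luciferase reporter cells | amount = 1000 cells/well | buffer or medium = F12 plus 10% FBS | compound dosing = single point, 20 µM final compound, 1% DMSO | incubation = 16-18 h cell attachment at 37 °C, then 6 h compound exposure | detection = Steady-Glo luminescence read | controls = tunicamycin 10 µg/mL and vehicle-only wells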
ANO1 block: TMEM16A chloride channel inhibitors, primary screen, cell-based, HTS; HEK293 TMEM16A/YFP iodide influx fluorescence, ionomycin; normalized B-score (activity score, 25-100; higher = stronger inhibition) at 10 µM; hit rate 1.2% among 310,000;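 active means ratio plate-corrected score three or more library SD toward inhibition, starting fluorescence score within five deviations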;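 further: score derived from kinetic fluorescence span divided by baseline fluorescence per well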
CHOP inhibitor: inhibitors of CHOP promoter induction, primary screen, cell-based, unfolded protein response, luciferase reporter; CHO-K1 CHOP-promoter luciferase, tunicamycin-induced, 15-18 h; inhibition, % at 10 µM; hit rate 3.8% among 220,000;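 active means compounds that reduced the stress-induced luciferase reporter signal by more than about 70% of percent inhibition, limit read from the data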;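 further: 0% = tunicamycin plus vehicle and 100% = wells without tunicamycin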
CHOP UPR activ: activators of apoptotic CHOP UPR arm, primary screen, cell-based, CHO-CHOP luciferase reporter, luminescence, uHTS. activation, % at 10 µM. AID 449763, 2010. UPR activation; percent of tunicamycin response over DMSO baseline. hit rate 0.34% among 330,000;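 active means at 10 µM dose, activation of 40% or more, normalized to positive control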;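 further: 100% = tunicamycin at 10 µg/mL and 0% = DMSO alone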
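Material: CHO-CHOP cells, stable luciferase reporter of PERK-eIF2a-CHOP signalling; quantity: 500 reporter cells seeded per well; buffer or medium: F12 medium containing 10% fetal bovine serum; compound: one dose, 10 µM in 0.5% DMSO; incubation: 6 h compound treatment, 37 °C; measured by: Steady-Glo luciferase luminescence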
ANO1 activ: TMEM16A chloride channel activators or potentiators, primary screen, cell-based, HTS | Anoctamin-1 (Mus musculus), Q8BHY3 | B-score at 10 µM | hit rate 0.3% among 340,000 | AID 623877, 2012 | HEK293 TMEM16A/YFP-H148Q/I152L, iodide quench fluorescence; active compounds read low;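 active means fluorescence-ratio B-score plate-corrected deviation score at least 3 library SD below zero, with starting fluorescence score within 5 deviations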;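 further: channel opened by trigger with iodide after compound preincubation; score built on the fluorescence ratio of max minus min over baseline; more negative score means more quench and so TMEM16A activation or potentiation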
Lipid droplet: inhibitors of hepatocyte lipid droplet formation, primary screen, imaging, high-throughput imaging, BODIPY stain. AML12 mouse hepatocytes, oleate lipid droplets. inhibition, % at 6.5 µM. hit rate 0.4% among 240,000. AID 1656, 2009;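 active means lipid droplet intensity inhibited by at least 50%, with more than 500 cells counted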
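Technique: fluorescence imaging, 20x objective, two fields per well / Assay system: AML12 hepatocytes (mouse) / Measure: % inhibition of lipid droplet signal / Doses: 6.5 µM single-point dosing / Incubation: overnight exposure / Reagent: 100 µM oleic acid challenge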
Starred values were filed as active, the others as inactive; i = inactive; . = not tested or not shown.

SMILES	XBP1 UPR activ	ANO1 block	CHOP inhibitor	CHOP UPR activ	ANO1 activ	Lipid droplet
CCC(C)N1C(=O)/C(=C\c2cc3c4c(c2)CCCN4CCC3)C(=O)NC1=S (stereo unspecified)	-4	i	-62	25	i	4
CCN(CCO)c1ccc(N=Cc2c(O)n(C)c(=S)[nH]c2=O)cc1	5	i	44	6	-10*	11
CN(C)c1ccc(/C=C/C=C2/C(=O)NC(=O)N(c3ccccc3)C2=O)cc1	.	.	84*	.	i	-9
Cc1cc(Br)c(NC(=O)CN2CC=C(c3ccccc3)CC2)c(Br)c1	-3	i	37	4	i	-12
Cc1cc(=O)n(-c2ccccc2)n1-c1ccccc1	-1	i	20	1	i	19
Nc1ccccc1-[n+]1c(-c2ccccc2)cc(-c2ccccc2)cc1-c1ccccc1	-1	i	-16	0	-9*	-2
C=C(C=O)CC1CC(O)[C@]2(C)OC3C[C@@H]4OC5C[C@]6(C)O[C@]7(C)CCC8OC9C[C@]%10(C)OC(/C(C)=C\CO)C(O)CC%10OC9CC(C)C8OC7CC6O[C@]5(C)C/C=C\C4OC3CC2O1 (stereo partly specified)	-2	i	.	1	i	.
CC(C)c1ccc(N=Cc2c(O)n(C3CC3)c(=S)[nH]c2=O)cc1	1	i	84*	6	i	33
COc1ccc(/C=N\N=C(N)N)cc1	0	i	1	0	i	4
CN(C)c1nc(OCCNC(=O)COc2ccc(Cl)cc2Cl)nc(N2CCCCC2)n1	0	i	94*	2	i	6
NC(Cn1oc(=O)[nH]c1=O)C(=O)O (stereo unspecified)	.	.	-1	.	.	.
CC(C)NC(=O)Cn1cc(C(=O)c2ccccc2F)c2ccccc21	-1	i	5	-1	-5.3*	-3
Cc1sc2c(c1C)C(c1ccc(C(C)(C)C)cc1)=NCC(=O)N2CC(=O)Nc1nccs1	-1	i	84*	1	i	.
Cc1ccccc1-[n+]1c(-c2ccccc2)cc(-c2ccccc2)cc1-c1ccccc1	-1	100*	.	1	i	.
Cc1ccc(/C=C2/C(=O)NC(=O)N(Cc3ccc(F)cc3)C2=O)o1	13	i	89*	5	.	5
CC1CCC(C(C)C)C(OC(=O)Cn2c(COc3ccccc3)[n+](C)c3ccccc32)C1 (stereo unspecified)	23	i	92*	2	i	9
C/C=C(/C)C(=O)O[C@H]1C(C)=C2[C@H]([C@@H]1OC(=O)CCCCCCC)[C@@](C)(OC(C)=O)C[C@H](OC(=O)CCC)[C@@]1(O)[C@H]2OC(=O)[C@@]1(C)O	.	.	32	.	.	.
O=C1/C(=C\c2ccccc2)C2OCC=C3CN4CCC56c7ccccc7N1C5C2C3CC46 (stereo unspecified)	-5	i	7	0	i	29
O=C(/C=C/c1ccc2c(c1)OCO2)c1c(O)n(CCC2=CCCCC2)c(=O)[nH]c1=O	.	i	90*	.	i	-2
CCCCn1c(O)c(C(C)=NC(Cc2c[nH]c3ccccc23)C(=O)OC)c(=O)[nH]c1=O (stereo unspecified)	1	i	3	0	i	2
CC1C(C)N1CC(O)Cn1ccnc1[N+](=O)[O-] (stereo unspecified)	-2	i	0	3	i	-3
N#Cc1ccccc1Cn1cc(C(=O)c2ccccc2F)c2ccccc21	0	i	0	0	i	-2
Oc1ccc2c3c1O[C@H]1[C@@H](O)CC[C@@]4(O)C(C2)N(CC2CCC2)CCC314 (stereo partly specified)	.	.	-8	.	.	.
CCN(CC)c1ccc(N=Cc2c(O)n(Cc3ccco3)c(=O)[nH]c2=O)cc1	12	i	5	3	i	-2
Cc1cc([N+](=O)[O-])c2ccccc2[n+]1[O-]	-6	i	104*	-4	i	-40
SMILES	XBP1 UPR activ	ANO1 block	CHOP inhibitor	CHOP UPR activ	ANO1 activ	Lipid droplet
Cc1ccc(N2C(=O)NC(=O)/C(=C\c3ccoc3)C2=O)cc1	-3	i	-28	-1	-4.6*	-4
ClC1=C(Cl)C2(Cl)C3C(Cl)C=CC3C1(Cl)C2(Cl)Cl (stereo unspecified)	1	.	.	2	-16*	.
CN(C)c1ccc(C=C2C(=O)NC(=O)NC2=O)cc1	.	.	.	.	i	.
CN1C(=O)CCC2(C)C1=CCC1C2CCC2(C)C1CCC2(C)O (stereo unspecified)	.	.	.	.	i	.
COc1ccc(-c2cc(-c3ccccc3)[n+](C)c(-c3ccccc3)c2)cc1	2	i	-14	1	i	2
O=C(O)CCCOc1ccc(Cl)cc1Cl	.	.	.	.	i	.
CSc1ccc(C(=O)C2CCCN(Cc3cc4ccccc4[nH]3)C2)cc1 (stereo unspecified)	-4	25*	70*	0	i	0
CCCOC(=O)c1ccc(-[n+]2c(-c3ccccc3)cc(-c3ccccc3)cc2-c2ccccc2)cc1	4	100*	.	36	-5.7*	.
COCCOC(=O)c1c(N)n(Cc2ccco2)c2nc3ccccc3nc12	-4	i	.	-3	i	21
Cc1nn(Cc2ccccc2)c(Cl)c1C(=O)NC1CCCc2ccccc21 (stereo unspecified)	-1	i	29	25	i	-1
CS(=N)(=O)CC[C@H](N)C(=O)O (stereo partly specified)	.	.	-6	.	.	.
CC1Oc2cc3c(-c4c(O)cc(O)c5c(O)c6c(cc45)OC(C)C(C)C6=O)c(O)cc(O)c3c(O)c2C(=O)C1C (stereo unspecified)	18	i	102*	7	-9.1*	-2
Brc1ccc(-[n+]2c(-c3ccccc3)cc(-c3ccccc3)cc2-c2ccccc2)cc1	5	100*	.	13	i	.
Cc1oc2ccc(OC(=O)N(C)C)cc2c1C(=O)OC(C)C	0	i	48	1	i	-2
O=C(COc1ccc(Br)cc1)N1CCN(Cc2c[nH]c3ccccc23)CC1	12	i	-177	23	i	-4
CC(=O)OC1CCC2(C)C(CC(=O)C3C2CCC2(C)C(OC(C)=O)CCC32)C1 (stereo unspecified)	.	.	.	.	i	.
O=C(O)[C@@H]1CCN1	.	.	6	.	.	.
CC(=O)N(C1=NCCCS1)c1ccccc1Cl	-4	i	8	1	i	8
COc1ccc(-[n+]2c(-c3ccccc3)cc(-c3ccc(C)cc3)cc2-c2ccccc2)cc1	-2	100*	.	32	i	-118
CC(=O)OC1CCC2(C)C(CCC3C4CC(N5CC5)C(C(C)=O)C4(C)CC(=O)C32)C1 (stereo unspecified)	.	.	.	.	i	.

Assay outcomes deposited in PubChem by several laboratories.
